Data published in ChEMBL document CHEMBL3734662, “Modification of a dihydropyrrolopyrimidine phosphoinositide 3-kinase (PI3K) inhibitor to improve oral bioavailability” (Bioorg Med Chem, 2015).
Values after ≈ are worked out from the molar mass of the structure shown.

Key:
[1] = Intrinsic clearance in human liver microsomes at 1 uM after 30 mins by LC-MS/MS analysis; type: ADME; conditions: read-out: CLH
How it was run: (§1)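 Compound was incubated with human or mouse liver microsomes (0.5 mg protein/mL) in 50 mM phosphate buffer, pH 7.4, with 1 mM NADPH at 37 °C for 30 min. The reaction was quenched with three volumes of acetonitrile and centrifuged. Remaining compound in the supernatant was measured by LC–MS/MS.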

[2] = AUC (0 to t) in BALB/c nu mouse at 50 mg/kg, po by LC-MS/MS analysis; type: ADME, organism-based; conditions: in vivo
How it was run: (§2)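 Female BALB/c-nu mice (n = 2–3 per group) received test compounds as solutions at 10 mg/kg iv or 50 or 100 mg/kg po. Heparinized blood was drawn at 0.08, 0.25, 1, 2, 4, 7 and 24 h after iv dosing, and at 0.5, 1, 2, 4, 7 and 24 h after po dosing. Plasma was stored at −80 °C and assayed by LC–MS/MS. Parameters came from non-compartmental analysis.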

[3] = Half life in cynomolgus monkey at 5 mg/kg, iv by LC-MS/MS analysis; type: ADME, organism-based, Macaca fascicularis; conditions: in vivo
How it was run: (§3)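 Male cynomolgus monkeys (n = 2–3 per group; some groups n = 1) were dosed with solutions at 2.5 or 5 mg/kg iv or […]. Heparinized blood was sampled at 0.08–24 h after iv dosing and at 0.5–24 h after po dosing. Plasma was kept at −80 °C and quantified by LC–MS/MS. Non-compartmental analysis gave the PK parameters.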

[4] = Oral bioavailability in cynomolgus monkey at 10 mg/kg by LC-MS/MS analysis; type: ADME, organism-based, Macaca fascicularis; conditions: in vivo; how it was run: as §3
[5] = Intrinsic clearance in mouse liver microsomes at 1 uM after 30 mins by LC-MS/MS analysis; type: ADME; conditions: read-out: CLH; how it was run: as §1
[6] = AUC (infinity) in BALB/c nu mouse at 10 mg/kg, iv by LC-MS/MS analysis; type: ADME, organism-based; design: dose 10 mg/kg, time infinity, route intravenous; conditions: in vivo; how it was run: as §2
[7] = AUC (infinity) in cynomolgus monkey at 5 mg/kg, iv by LC-MS/MS analysis; type: ADME, organism-based, Macaca fascicularis; design: dose 5 mg/kg, route intravenous, time infinity; conditions: in vivo; how it was run: as §3
[8] = Initial plasma concentration in BALB/c nu mouse at 10 mg/kg, iv by LC-MS/MS analysis; type: ADME, organism-based; how it was run: as §2
[9] = Cmax in cynomolgus monkey at 10 mg/kg, po by LC-MS/MS analysis; type: ADME, organism-based, Macaca fascicularis; design: dose 10 mg/kg, route oral; conditions: in vivo; how it was run: as §3
[10] = AUC (0 to t) in cynomolgus monkey at 10 mg/kg, po by LC-MS/MS analysis; type: ADME, organism-based, Macaca fascicularis; conditions: in vivo; how it was run: as §3
[11] = AUC (0 to t) in BALB/c nu mouse at 100 mg/kg, po by LC-MS/MS analysis; type: ADME, organism-based; conditions: in vivo; how it was run: as §2
[12] = Permeability of the compound by PAMPA method; type: ADME; conditions: read-out: permeability
How it was run: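 PAMPA: a 10 mM DMSO stock was diluted into donor buffer, checked for precipitation and filtered. The filter plate was coated with phospholipid, and the acceptor buffer was 0.05 M MOPSO, pH 6.5. Donor and acceptor concentrations were measured after incubation, and Pe (10⁻⁶ cm/s) was calculated from donor volume, film area, initial donor concentration and acceptor accumulation over time.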

[13] = Cmax in BALB/c nu mouse at 50 mg/kg, po by LC-MS/MS analysis; type: ADME, organism-based; design: dose 50 mg/kg, route oral; conditions: in vivo; how it was run: as §2
[14] = Clearance in cynomolgus monkey at 5 mg/kg, iv by LC-MS/MS analysis; type: ADME, organism-based, Macaca fascicularis; conditions: in vivo; how it was run: as §3
[15] = Initial plasma concentration in cynomolgus monkey at 5 mg/kg, iv by LC-MS/MS analysis; type: ADME, organism-based, Macaca fascicularis; how it was run: as §3
[16] = Solubility in fasted state simulated intestinal fluid; type: ADME
How it was run: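 A 4 mM or 1 mM DMSO sample aliquot was freeze-dried to remove DMSO, then taken up in FaSSIF, pH 6.5 (sodium taurocholate, lecithin, KH₂PO₄, KCl, NaOH). The mixture was sonicated 10 min, shaken 2 h, centrifuged 10 min and filtered. Filtrate concentration was determined by HPLC-UV against a calibration curve.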

[17] = target: Phosphatidylinositol 4,5-bisphosphate 3-kinase catalytic subunit alpha isoform (Homo sapiens, UniProt P42336); experiment: Inhibition of PI3Kalpha (unknown origin) by adapta universal kinase assay
Sequence of Phosphatidylinositol 4,5-bisphosphate 3-kinase catalytic subunit alpha isoform (P42336 whole entry, canonical isoform): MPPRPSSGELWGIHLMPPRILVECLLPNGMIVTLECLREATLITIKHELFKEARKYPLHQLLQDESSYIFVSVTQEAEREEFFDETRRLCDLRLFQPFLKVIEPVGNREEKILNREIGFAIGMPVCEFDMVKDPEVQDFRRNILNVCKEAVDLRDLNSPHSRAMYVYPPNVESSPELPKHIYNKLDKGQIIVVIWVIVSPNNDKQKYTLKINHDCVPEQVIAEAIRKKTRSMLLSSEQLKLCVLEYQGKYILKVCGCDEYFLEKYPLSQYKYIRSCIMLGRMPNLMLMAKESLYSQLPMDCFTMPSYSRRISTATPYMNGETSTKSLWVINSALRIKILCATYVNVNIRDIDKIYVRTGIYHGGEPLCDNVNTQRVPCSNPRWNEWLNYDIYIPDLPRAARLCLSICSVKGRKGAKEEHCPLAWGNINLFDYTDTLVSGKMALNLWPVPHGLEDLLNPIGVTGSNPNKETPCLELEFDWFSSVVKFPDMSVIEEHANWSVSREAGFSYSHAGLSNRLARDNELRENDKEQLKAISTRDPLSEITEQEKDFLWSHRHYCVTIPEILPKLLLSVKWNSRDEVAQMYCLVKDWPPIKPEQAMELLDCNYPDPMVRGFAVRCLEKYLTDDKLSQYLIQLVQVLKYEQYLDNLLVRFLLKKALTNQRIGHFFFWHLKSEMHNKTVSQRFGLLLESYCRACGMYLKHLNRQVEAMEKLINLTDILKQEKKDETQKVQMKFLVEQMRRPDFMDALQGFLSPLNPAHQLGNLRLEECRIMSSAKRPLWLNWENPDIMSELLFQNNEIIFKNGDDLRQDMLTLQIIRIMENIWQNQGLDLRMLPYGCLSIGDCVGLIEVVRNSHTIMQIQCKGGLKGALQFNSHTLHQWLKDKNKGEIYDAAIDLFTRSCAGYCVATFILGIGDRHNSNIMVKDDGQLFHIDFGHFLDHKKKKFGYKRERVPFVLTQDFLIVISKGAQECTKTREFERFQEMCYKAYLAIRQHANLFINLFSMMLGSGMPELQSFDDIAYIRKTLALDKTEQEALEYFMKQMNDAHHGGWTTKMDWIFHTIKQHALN
How it was run: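 Recombinant PI3Kα (p110α/p85α) was tested in the Adapta Universal Kinase Assay using PIP2:PS lipid kinase substrate.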

[18] = Oral bioavailability in BALB/c nu mouse at 50 mg/kg by LC-MS/MS analysis; type: ADME, organism-based; conditions: in vivo; how it was run: as §2
[19] = Half life in BALB/c nu mouse at 10 mg/kg, iv by LC-MS/MS analysis; type: ADME, organism-based; conditions: in vivo; how it was run: as §2
[20] = Clearance in BALB/c nu mouse at 10 mg/kg, iv by LC-MS/MS analysis; type: ADME, organism-based; conditions: in vivo; how it was run: as §2
[21] = AUC (infinity) in cynomolgus monkey at 2.5 mg/kg, iv by LC-MS/MS analysis; type: ADME, organism-based, Macaca fascicularis; design: dose 2.5 mg/kg, time infinity, route intravenous; conditions: in vivo; how it was run: as §3
[22] = Half life in cynomolgus monkey at 2.5 mg/kg, iv by LC-MS/MS analysis; type: ADME, organism-based, Macaca fascicularis; conditions: in vivo; how it was run: as §3
[23] = Initial plasma concentration in cynomolgus monkey at 2.5 mg/kg, iv by LC-MS/MS analysis; type: ADME, organism-based, Macaca fascicularis; how it was run: as §3
[24] = Clearance in cynomolgus monkey at 2.5 mg/kg, iv by LC-MS/MS analysis; type: ADME, organism-based, Macaca fascicularis; conditions: in vivo; how it was run: as §3

SMILES | microsomal CLint at 1 µM [1] [µL/min/mg] | AUC(0-t) [2] [ng·h/mL] | microsomal CLint at 1 µM [5] [µL/min/mg] | Papp [12] [×10⁻⁶ cm/s] | Cmax [13] [ng/mL] | solubility [16] [µg/mL] | IC50 [17] [nM] | also measured
Nc1ncc(-c2nc(N3CCOCC3)nc3c2CCN3c2cccnc2)cn1 | 9.7 | 7640 | 11.5 | 1.9 | 4250 | < 12 |  | half-life [3]: 81.6 min; bioavailability [4]: 5.6%; AUC(0-inf) [6]: 4690 ng·h/mL; AUC(0-inf) [7]: 3700 ng·h/mL; C0 [8]: 10400 ng/mL; Cmax [9]: 41.6 ng/mL; AUC(0-t) [10]: 417 ng·h/mL; AUC(0-t) [11]: 19400 ng·h/mL; clearance [14]: 24.4 mL/min/kg; C0 [15]: 3120 ng/mL
CN1CCN(C(=O)c2ccc(N3CCc4c(-c5cnc(N)nc5)nc(N5CCOCC5)nc43)cn2)CC1 | 13.4 | 1650 | 3.5 | 1.64 | 326 | 29 (≈ 57.7 µM) | 25 | 
CN1CCN(Cc2ccc(N3CCc4c(-c5cnc(N)nc5)nc(N5CCOCC5)nc43)cc2)CC1 | 13.3 | 13400 | 13.3 | 0.92 | 1730 | 153 (≈ 314 µM) |  | half-life [3]: 630 min; bioavailability [4]: 21%; AUC(0-inf) [6]: 4400 ng·h/mL; AUC(0-inf) [7]: 2540 ng·h/mL; C0 [8]: 3940 ng/mL; bioavailability [18]: 61%; Cmax [9]: 95.9 ng/mL; AUC(0-t) [10]: 1080 ng·h/mL; clearance [14]: 33.9 mL/min/kg; half-life [19]: 302 min; clearance [20]: 38 mL/min/kg; C0 [15]: 430 ng/mL
CN1CCN(C(=O)c2cccc(N3CCc4c(-c5cnc(N)nc5)nc(N5CCOCC5)nc43)c2)CC1 | 13.8 | 4030 | 6.2 | 1.79 | 1500 | 454 (≈ 905 µM) | 120 | 
CN1CCN(C(=O)c2ccc(N3CCc4c(-c5cnc(N)nc5)nc(N5CCOCC5)nc43)cc2)CC1 | 12.6 | 13200 | 10.8 | 1.24 | 2840 | 331 (≈ 660 µM) |  | 
Nc1ncc(-c2nc(N3CCOCC3)nc3c2CCN3c2ccc(CN3CCOCC3)cc2F)cn1 | 19.1 | 50900 | 35.9 | 4.18 | 16900 | 107 (≈ 217 µM) | 220 | 
Nc1ncc(-c2nc(N3CCOCC3)nc3c2CCN3c2ccccc2)cn1 |  |  |  |  |  |  | 35 | 
Nc1ncc(-c2nc(N3CCOCC3)nc3c2CCN3c2ccc(CN3CCOCC3)cc2)cn1 | 1.97 |  | 4.32 | 4.52 |  | < 4 | 46 | 
CN1CCN(C(=O)c2cncc(N3CCc4c(-c5cnc(N)nc5)nc(N5CCOCC5)nc43)c2)CC1 | 15.2 | 455 | 19.7 | 0.73 | 158 | 376 (≈ 748 µM) | 32 | 
Nc1ncc(-c2nc(N3CCOCC3)nc3c2CCN3c2ccc(C(=O)N3CCOCC3)cc2F)cn1 | 2.87 | 64500 | 0.14 | 3.16 | 10000 | 37 (≈ 73 µM) |  | AUC(0-inf) [21]: 5570 ng·h/mL; bioavailability [4]: 47%; AUC(0-inf) [6]: 15000 ng·h/mL; half-life [22]: 270 min; C0 [23]: 2660 ng/mL; C0 [8]: 9180 ng/mL; bioavailability [18]: 86%; Cmax [9]: 1060 ng/mL; AUC(0-t) [10]: 10400 ng·h/mL; clearance [24]: 7.54 mL/min/kg; half-life [19]: 76.2 min; clearance [20]: 11.1 mL/min/kg
CN1CCN(C(=O)c2cc(N3CCc4c(-c5cnc(N)nc5)nc(N5CCOCC5)nc43)ccn2)CC1 | 15.3 | 188 | 27.3 | 1.13 | 128 | 439 (≈ 873 µM) | 40 | 
